# Screening results from PubChem BioAssay.
# DAGLB inhibitor = blocks human DAGLB lipase activity | inhibition, % at 5.17 µM | Q8NCG7 | HEK293T DAGLB membrane lysate, EnzChek fluorogenic substrate | 340,000 tested, 0.059% active; in the data active = inhibition above about 34%
# HTRA1 inh = blocks human HTRA1 serine peptidase; recombinant HTRA1, FP-rhodamine activity-based probe, fluorescence polarization; AID 504803; Q92743; inhibition, % at 5.96 µM; 340,000 tested, 0.5% active; in the data active = inhibition above about 36%
# Target sequence (Q92743 whole entry, looked up): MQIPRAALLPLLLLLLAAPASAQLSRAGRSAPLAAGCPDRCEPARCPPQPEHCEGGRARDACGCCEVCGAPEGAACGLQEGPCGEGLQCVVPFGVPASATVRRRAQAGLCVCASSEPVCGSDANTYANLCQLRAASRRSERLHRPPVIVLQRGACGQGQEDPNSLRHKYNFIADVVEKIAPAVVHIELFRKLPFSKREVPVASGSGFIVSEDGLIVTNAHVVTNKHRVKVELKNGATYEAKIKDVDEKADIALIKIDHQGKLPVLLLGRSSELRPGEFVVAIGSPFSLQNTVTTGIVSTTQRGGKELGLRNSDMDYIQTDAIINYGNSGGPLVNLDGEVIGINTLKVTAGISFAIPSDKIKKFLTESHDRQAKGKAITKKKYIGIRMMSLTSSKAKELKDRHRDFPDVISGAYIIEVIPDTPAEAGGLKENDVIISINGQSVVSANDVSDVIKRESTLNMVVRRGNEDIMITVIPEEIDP
# ABHD4 inh = ABHD4 (mouse) inhibition, primary FP screen | purified mABHD4, FP-Rh probe fluorescence polarization | Q8VD66 | 370,000 tested, 0.54% active | inhibition, % at 8.92 µM;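 active = inhibition exceeding the mean over every tested compound plus 3 SD, cut at about 30% in these data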
#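 Test system: mABHD4 protein | Buffer or medium: HEPES pH 7.0 buffer, 150 mM NaCl, 0.01% Pluronic F-127 | Probe or stimulus: FP-Rh fluorescent activity-based probe, added after compound pre-incubation | Timing: Pre-incubation 45 min, probe exposure 60 min, at 25 °C | Technique: Fluorescence polarization, excitation 525 nm, emission 598 nm, BODIPY TMR filters | Repeats: Single well per compound (singlicate)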
# TCR CD3 inh = human TCR-CD3 binding inhibition | TAMRA-labeled TCR probe fluorescence, biochemical | inhibition, % at 9.4 µM | 360,000 tested, 0.37% active | AID 651800; in the data active = inhibition above about 19%;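 note: recombinant mutant TCR 2C K166C tagged with TAMRA read by polarization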
# SIAE primary = inhibitors of human sialic acid acetylesterase SIAE; inhibition, % at 9.66 µM; SIAE FP-Rh probe binding, fluorescence polarization; 370,000 tested, 0.69% active; Q9HAT2;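 active = inhibition above a cutoff: mean of compounds within the control limits plus 3 SD of those, cut at about 17% in these data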
# ABHD4 confirm = confirmation of mouse ABHD4 inhibitors; shares compounds with ABHD4 inh; purified mABHD4, FP-Rh probe fluorescence polarization; inhibition, % at 8.92 µM; 1,800 tested, 55% active;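 active = mean inhibition across replicates above the hit cutoff set in the primary screen, cut at about 30% in these data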
# Numbers stand for hits; . = inactive; / = no result given. A selection: hits, their analogues and other compounds. The true share with any hit is near 1.5%.
SMILES,DAGLB inhibitor,HTRA1 inh,ABHD4 inh,TCR CD3 inh,SIAE primary,ABHD4 confirm
O=C1CC(Nc2ccc(N3CCOCC3)cc2)C(=O)N1c1ccccc1F (configuration not stated),.,.,49.9,.,.,.
CCOC(=O)Cc1cc(=O)n2[nH]cc(-c3cccc(Br)c3)c2n1,.,.,31.9,.,.,.
C=CCOc1ccc(C(c2c(C(=O)O)[nH]c3ccccc23)c2c(C(=O)O)[nH]c3ccccc23)cc1,.,.,55.3,.,.,52.8
O=C(Nc1nnc([C@@H]2C[C@H](O)[C@@H](CO)O2)s1)c1cccc(Oc2ccccc2)c1,/,/,.,.,.,/
COc1ccc(CC(=O)Nc2nc3ccccc3[nH]2)cc1,.,.,.,.,.,/
CCOC(=O)[C@]12CCCC=C1N(CCCOC)C(=O)[C@@H]2CC(=O)NCc1ccccc1,/,/,.,/,.,/
CCOc1ccccc1C1C(C(N)=O)=C(C)Nc2nc(CCCO)nn21 (configuration not stated),.,.,31.3,.,.,.
CC1(C)CC(=O)C=C(Nc2ccc(C(=O)O)c(O)c2)C1,.,.,32.4,.,.,.
O=C(NNc1ccccn1)C(=O)NNS(=O)(=O)c1ccc(Cl)cc1,.,.,58.2,.,.,54.7
Oc1ccc(NC(=S)Nc2ccc(O)cc2)cc1,.,.,49.2,.,.,.
O=C(N[C@H](Cc1ccccc1)C(=O)O)[C@H]1O[C@@H](n2ccc(=O)[nH]c2=O)[C@H](O)[C@@H]1O,/,/,.,.,.,/
CCOC(=O)c1c(Nc2ccc(OC)cc2)n[nH]c1C,/,/,.,.,.,/
O=C1c2ccccc2C(=O)c2cc(S(=O)(=O)Nc3ccccc3)ccc21,.,.,39.9,.,.,53.2
COc1ccc2c(c1)CCc1sc(NC(=O)c3ccco3)nc1-2,.,.,/,/,/,/
CCN(CC)c1c(C)nc2ccc(C(=O)Nc3cc(-c4ccccc4)ccc3OC)cn12,/,/,52.8,.,.,59.4
Nc1cc(-c2ccccc2)ccc1O,.,.,.,.,.,/
CC(C)(C)c1ccc(C#C[C@@H]2C=C[C@H](O)[C@@H](COC(=O)Nc3ccccc3)O2)cc1,/,/,.,.,.,/
CCC[C@H]1[C@@H](NC(=S)Nc2ccccc2Cl)CC[C@@]23CCCN2C(=O)CCC[C@@H]13,/,/,.,/,.,/
CCC(C)(C)C1CCC(=NNc2nc3ccccc3[nH]2)CC1 (configuration not stated),.,.,.,.,.,/
O=C(Nc1sc(-c2ccccc2)cc1C(=O)O)c1ccccc1,.,.,35.8,.,.,37.2
O=C(O)CCCC(=O)OCCCc1cc2ccccc2c(=O)o1,/,/,.,.,.,/
CCOc1ccc(-n2c(SCc3cccc4ccccc34)nnc2-c2ccc(C)cc2)cc1,/,/,.,/,.,/
COC(=O)[C@]12C[C@H](CC(=O)NCCCN3CCCC3=O)C(=O)N(CCC3=CCCCC3)C1=C[C@H](COCc1ccccc1)O[C@@H]2C,/,/,.,.,.,/
C/C(=N\Nc1nc2ccccc2[nH]1)c1ccc(N2CCOCC2)cc1,.,.,33.2,.,.,29.6
O=S(=O)(Nc1nc(-c2ccco2)c(-c2ccco2)s1)c1ccc(F)cc1F,.,.,46.9,.,.,.
SMILES,DAGLB inhibitor,HTRA1 inh,ABHD4 inh,TCR CD3 inh,SIAE primary,ABHD4 confirm
O=C(O)c1ccc(N/N=C/c2ccc(-c3cccc(Cl)c3)o2)cc1,.,.,49.5,.,.,64.8
O=C(NNc1c2ccccc2nc2ccccc12)c1ccccc1Cl,.,.,.,.,.,/
C/C(=N\NC(=O)c1ccccc1)c1ccc(N2CCOCC2)cc1,.,.,71.0,.,.,.
COc1ccc(-c2nc(N/N=C(\C)c3ccc(O)cc3)c3ccccc3n2)cc1,.,.,32.3,.,.,.
O=C(OCCN1CCN(C2CN(Cc3cn(Cc4ccccc4Cl)nn3)S(=O)(=O)C2)CC1)c1cccs1 (configuration not stated),/,/,.,/,.,/
O=C(CNc1cccc2ccccc12)N/N=C/c1ccc(C(=O)O)cc1,.,.,29.8,.,.,.
C=CCN1C(=O)[C@@H](CC(=O)NCCCOC)[C@]2(C(=O)OC)CCCCC=C12,/,/,.,/,.,/
O=C(CCCN1C(=O)/C(=C/c2ccco2)SC1=S)Nc1ccccc1C(=O)O,.,.,32.1,.,.,.
COc1cc(N/C(=C\C(=O)c2ccccc2)c2ccccc2)ccc1Cl,/,/,.,.,.,/
O=C(COC(=O)[C@@H]1CCCN1S(=O)(=O)c1ccc(Cl)cc1)NC12CC3CC(CC(C3)C1)C2,.,.,.,.,.,/
CC(C)C[C@H]1COc2ccc(Cl)cc2S(=O)(=O)N1,/,/,.,.,.,/
COc1ccc(OC)c(Nc2nc(-c3sc(NC(=O)C(C)(C)C)nc3C)cs2)c1,.,.,.,.,.,/
O=C(c1ccccc1)N1N=C(c2cccs2)CC1c1ccccc1O (configuration not stated),.,.,.,.,.,/
Cc1ccc(CN2C(=O)CSCC2(C)C(=O)NCc2ccccc2)cc1 (configuration not stated),/,/,.,.,.,/
O=C(C1CCCN1S(=O)(=O)c1ccc(Br)s1)N1CCc2ccccc2C1 (configuration not stated),/,/,.,/,.,/
C=CCN=c1scc(C)n1/N=C/c1ccc(O)c(O)c1,.,.,40.2,.,.,.
Cc1ccc(Nc2cc(C)c3c(O)cccc3n2)cc1C,.,.,44.0,.,17.8,50.7
Cc1cc2ccccc2c(=O)n1CC(=O)Nc1ccc2c(c1)OCO2,.,.,.,.,.,/
CCOC(=O)C1CSCCS(=O)(=O)N1Cc1cccc(Cl)c1 (configuration not stated),/,/,.,.,.,/
O=C(CSc1n[nH]c(=O)[nH]c1=O)Nc1ccc2c(c1)C(=O)c1ccccc1C2=O,.,.,38.2,.,.,56.1
CCCCC(=O)Nc1nc(C)c(-c2csc(Nc3cc(Cl)ccc3OC)n2)s1,.,.,.,.,.,/
O=C(O)[C@@H]1C[C@@H](O)CN1,/,/,.,.,.,/
Cc1ccc(C=Nc2ccc(N(C)C)cc2)o1,.,52.5,39.7,.,.,33.5
CCc1nnc(NC(=O)CCC(=O)NC2CCCCC2)s1,.,.,.,.,.,/
